Experimental data of several laboratories.
Compare with care: the assays were run in different laboratories.
Target: Receptor-interacting serine/threonine-protein kinase 2 (RIPK2, Homo sapiens, UniProt O43353)

| Compound | assay | conditions | remaining binding |
| --- | --- | --- | --- |
| O=C(c1ccc(Nc2ncc(Cl)c(-c3cc4ccccc4s3)n2)cc1)N1CCC(N2CCCC2)CC1 | binding, competition with immobilised ligand | 1 µM | 98% |
| C[C@@H](c1ccc(-n2cnc3c(N)ncnc32)cc1)N1CCc2nn(C)c(Cc3ccccc3)c2C1=O | binding, competition with immobilised ligand | 0.1 µM | 100% |
| COc1ncc2cc3ccccc3nc2c1C#N | cell-free assay, competition with immobilised ligand | 5 µM | 100% |
| COc1cnc(Nc2cccc(S(N)(=O)=O)c2)nc1N1CCN(c2ccccc2)CC1 | binding, competition with immobilised ligand | 1 µM | 100% |
| COc1ccnn2ncc(-c3ccnc(N(C)C)n3)c12 | binding | 1 µM | 100% |
| Nc1cnc(N2CCc3cc(S(=O)(=O)Nc4c(F)cc(Cl)cc4F)cc(N4CCCC4=O)c32)nc1 | cell-free assay, competition with immobilised ligand | 1 µM | 53% |
| O=C(NCCCN1CCOCC1)c1ccc(Nc2nccc(-c3cc4ccccc4s3)n2)cc1 | binding, competition with immobilised ligand | 1 µM | 80% |
| CN(CCCC(F)(F)F)c1nccc(-c2cnn3ncccc23)n1 | binding | 1 µM | 89% |
| CN(C(=O)c1ccccc1)c1cc(N(C)c2ccc3c(c2)CCc2ccc(C(=O)NCCN4CCOCC4)cc2C3=O)ccc1F | cell-free assay, competition with immobilised ligand | 1 µM | 56% |
| Cc1cnn2ncc(-c3ccnc(N(C)C)n3)c2c1 | binding | 1 µM | 100% |
| c1cncc(-c2cccc(Nc3nccc(NC4CCCCC4)n3)c2)c1 | binding, competition with immobilised ligand | 10 µM | 39% |
| CN([C@@H]1CCc2c(CC(=O)O)c3ccccc3n2C1)S(=O)(=O)c1ccc(F)cc1 | cell-free assay, competition with immobilised ligand | 1 µM | 92% |
| CNC(=O)[C@@H]1CC[C@@H](n2c(-c3ccc4cnccc4c3)nc3ccc(C(=O)NCc4cccc(C(N)=O)c4)cc32)C1 | binding, competition with immobilised ligand | 1 µM | 100% |
| Cc1cnc(Nc2ccc(C(=O)N3CCC(N4CCCC4)CC3)cc2)nc1-c1cc2ccccc2s1 | binding, competition with immobilised ligand | 1 µM | 81% |
| O=C(NC[C@@H]1[C@H]2CN(C(=O)OCc3cc(C(F)(F)F)cc(C(F)(F)F)c3)C[C@@H]12)c1ccc2[nH]nnc2c1 | cell-free assay, competition with immobilised ligand | 1 µM | 64% |
| N[C@@H]1CCN(c2nccc(-c3cnn4ncccc34)n2)C1 | binding | 1 µM | 95% |
| C[C@@H]1CN(c2cc(-c3nn(C)c4ccc(OC5(C)CC5)cc34)ncn2)C[C@H](C)O1 | cell-free assay, competition with immobilised ligand | 1 µM | 100% |
| C[C@@H]1CCN(c2nccc(-c3cnn4ncccc34)n2)C1 | binding | 1 µM | 91% |
| O=C1NC(c2ccccn2)Sc2ccccc21 (stereo not shown) | cell-free assay, competition with immobilised ligand | 1 µM | 100% |
| O=C(Nc1c[nH]nc1C(=O)NC1CCNCC1)c1cc(F)cc(F)c1 | binding, competition with immobilised ligand | 1 µM | 53% |
| CN(C)c1ncc(F)c(-c2cnn3ncccc23)n1 | binding | 1 µM | 100% |
| Cc1cc(NC(=O)c2cccc(S(F)(F)(F)(F)F)c2)cc(-n2ccn3nc(-c4cccnc4)cc23)c1 | cell-free assay, competition with immobilised ligand | 1 µM | 88.6% |
